# Source: ChEMBL document CHEMBL2034944, “Cytotoxic and anti-inflammatory triterpenoids from Toona ciliata” (J Nat Prod, 2012)
# How the values were obtained:
# Format in all cases: functional, cell-based
# [1] = Cytotoxicity against multidrug-resistant human MCF7/ADR cells after 48 hrs by MTT assay; settings: NCI/ADR-RES
# Procedure, shortened: (§1)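 MTT assay; cells grown in RPMI-1640 or DMEM with 10% FBS, 37 °C, 5% CO2. Adherent cells allowed to attach 12 h before dosing; suspension cells seeded just before dosing at 1 × 10^5 cells/mL. Exposure at 0.1, 1, 10, 100 and 500 μM in triplicate for 48 h. 5-fluorouracil and doxorubicin as positive controls. IC50 by Reed and Muench method.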
# [2] = Cytotoxicity against human KB/VCR cells after 48 hrs by MTT assay; procedure, shortened: as §1
# [3] = system: MCF7; assay: Cytotoxicity against human MCF7 cells after 48 hrs by MTT assay; settings: MCF7, 48 h; procedure, shortened: as §1
# [4] = system: KB; assay: Cytotoxicity against human KB cells after 48 hrs by MTT assay; procedure, shortened: as §1
# [5] = system: SMMC-7721; assay: Cytotoxicity against human SMMC7721 cells after 48 hrs by MTT assay; settings: SMMC-7721, 48 h; procedure, shortened: as §1
# [6] = system: K562; assay: Cytotoxicity against human K562 cells after 48 hrs by MTT assay; settings: K562, 48 h; procedure, shortened: as §1
# [7] = system: RAW264.7; assay: Antiinflammatory activity in mouse RAW264.7 cells assessed as inhibition of LPS-induced nitric oxide production pretreated for 2 hrs before LPS challenge measured after 18 hrs by Griess method
# Procedure, shortened: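 RAW 264.7 mouse macrophages in RPMI 1640 with 10% heat-inactivated FBS, penicillin/streptomycin, 37 °C, 5% CO2. Seeded 1 × 10^5 per well, 24 h, then pretreated 2 h with compounds at 40, 20, 10, 5, 2.5 μM (DMSO ≤0.1% final). LPS 2 μg/mL for 18 h. Supernatant nitrite read with Griess reagent at 540 nm against NaNO2 standard curve; n = 4; IC50.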
SMILES,IC50 [1] [µM],IC50 [2] [µM],IC50 [3] [µM],IC50 [4] [µM],IC50 [5] [µM],IC50 [6] [µM],IC50 [7] [µM]
COc1cccc2c1C(=O)c1c(O)c3c(c(O)c1C2=O)C[C@@](O)(C(=O)CO)C[C@@H]3O[C@H]1C[C@H](N)[C@H](O)[C@H](C)O1 [DOXORUBICIN],> 50,0.45,,,,,
CC(=O)O[C@@H]1C[C@H]2C(C)(C)C(=O)C=C[C@]2(C)[C@H]2[C@H](O)C[C@]3(C)C(=CC[C@H]3[C@H]3COC(C)(C)[C@@H](O)[C@H](O)C3)[C@@]21C [TOONACILIATAVARIN C],> 50,> 50,> 50,> 50,> 50,> 50,11
C[C@@H]([C@@H](O)[C@H](O)[C@H](O)C(C)(C)O)[C@@H]1CC[C@]2(C)C3=CC[C@H]4C(C)(C)C(=O)CC[C@]4(C)[C@H]3CC[C@@]12C,22.6,32.1,17.1,10.2,19.4,11.2,
CC(=O)O[C@@H]1C[C@H]2C(C)(C)C(=O)C=C[C@]2(C)[C@H]2[C@H](O)C[C@]3(C)C(=CC[C@H]3[C@H]3CO[C@@H](C(C)(C)O)[C@H](O)C3)[C@@]21C [TOONACILIATAVARIN B],> 50,> 50,> 50,> 50,> 50,> 50,7.9
C=C1[C@@H]([C@@]2(C)C=CC(=O)C(C)(C)[C@@H]2CC(=O)OC)[C@@H](OC(C)=O)[C@H](OC(C)=O)[C@@]2(C)[C@H](C3=CC(=O)OC3O)C[C@H]3O[C@]132 (stereo partly specified),,,,,,,38.9
CC1(C)OC[C@H]([C@@H]2CC[C@]3(C)C4=CC[C@H]5C(C)(C)[C@@H](O)CC[C@]5(C)[C@H]4CC[C@@]23C)C[C@@H](O)[C@@H]1O [TOONACILIATAVARIN D],> 50,> 50,> 50,39.5,31.4,43.1,33.4
C=C1[C@@H]([C@@]2(C)C=CC(=O)C(C)(C)[C@@H]2CC(=O)OC)[C@H](OC(C)=O)[C@H](OC(C)=O)[C@@]2(C)[C@H](C3=CCOC3=O)C[C@H]3O[C@]132,> 50,> 50,> 50,> 50,> 50,> 50,20.9
C[C@@H]1C[C@H]2[C@@H]3CCC4=CC(=O)C=C[C@]4(C)[C@@]3(F)[C@@H](O)C[C@]2(C)[C@@]1(O)C(=O)CO [DEXAMETHASONE],,,,,,,0.98
CC1(C)C(=O)C=C[C@]2(C)C3=CC[C@@]4(C)[C@H](C5=CC(O)OC5=O)C[C@H]5O[C@]54[C@]3(C)C(=O)C[C@@H]12 (stereo partly specified) [TOONACILIATAVARIN G],> 50,> 50,> 50,> 50,> 50,> 50,15.2
O=c1[nH]cc(F)c(=O)[nH]1 [FLUOROURACIL],> 100,33.4,> 100,6.8,> 100,2.1,
CC1(C)C(=O)C=C[C@]2(C)C3=CC[C@@]4(C)[C@H](C5=CC(=O)OC5O)C[C@H]5O[C@]54[C@]3(C)C(=O)C[C@@H]12 (stereo partly specified) [TOONACILIATAVARIN F],> 50,> 50,> 50,> 50,> 50,> 50,28.8
C=C1[C@@H]([C@@]2(C)C=CC(=O)C(C)(C)[C@@H]2CC(=O)OC)[C@@H](OC(C)=O)[C@H](OC(C)=O)[C@@]2(C)[C@H](C3=CC(O)OC3=O)C[C@H]3O[C@]132 (stereo partly specified),,,,,,,41.4
CC(C)(O)[C@@H]1OC[C@H]([C@@H]2CC=C3[C@]4(C)C(=O)C[C@H]5C(C)(C)C(=O)C=C[C@]5(C)[C@H]4[C@H](O)C[C@]32C)C[C@H]1O [TOONACILIATAVARIN A],> 50,> 50,> 50,> 50,> 50,> 50,9.4
